Activity calls are given as the source filed them. No cut-off for these calls is given here.
Key:
[1] = target: 72 kDa type IV collagenase (Homo sapiens) (UniProt P08253); assay: Stimulation of MMP2 activity in HUVEC assessed as increase in enzyme activity at 10 nM relative to control; assay type: cell-based
Method in brief: (§1)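 HUVEC or CB1 siRNA-knockdown HUVEC (electroporated, 1.5 µg siRNA) grown to 90% confluence in six-well plates, treated with drug (optionally with 1 µM O-1918) with or without UV irradiation (1-15 min, 280-315 nm), 24 h at 37 °C. Conditioned media mixed with DQ gelatin (6 µg/mL), 24 h at 37 °C dark; fluorescence 485/530 nm against collagenase standard curve; triplicate; percent over vehicle, mean ± SEM of three experiments.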

[2] = target: 72 kDa type IV collagenase (Homo sapiens) (UniProt P08253); assay: Stimulation of MMP2 activity in CB1 receptor knockout HUVEC assessed as increase in enzyme activity at 1 uM relative to control; assay type: cell-based; method in brief: as §1
[3] = system: HUVEC; assay: Increase in cell migration of irradiated HUVEC at 100 nM relative to control; assay type: functional, Homo sapiens
Method in brief: (§2)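 Cells harvested with versene, resuspended in RPMI 1640 with 0.1% BSA; 30 000 cells loaded in bottom well of 48-well microchemotaxis chamber under collagen IV-coated (0.1 mg/mL) 10 µm polyester filter, inverted 2 h at 37 °C; upper wells given drug in RPMI/0.1% BSA, 6 h at 37 °C. Filters fixed and stained with Diff-Quick; migrated cells counted at well centre, ×20. UV irradiation 1-15 min at 280-315 nm, 10 in. distance.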

[4] = system: HUVEC; assay: Stimulation of angiogenesis of irradiated HUVEC assessed as increase in cord length formation after 36 hrs by Matrigel based tube formation assay; assay type: functional, cell-based; details: Homo sapiens
Method in brief: (§3)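 HUVEC or CB1 siRNA-knockdown HUVEC at 90% confluence harvested with versene, spun 600g 5 min, resuspended in serum-free RPMI 1640 with drug (optionally 1 µM O-1918); 40 000 cells/well on gelled 1:1 RPMI/Matrigel, with or without UV irradiation, 36 h at 37 °C. Fixed with Diff-Quick; total tube length from three random 10× fields; triplicate, three experiments; percent increase over vehicle, mean ± SEM; bFGF 5 ng/mL positive control.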

[5] = target: Matrix metalloproteinase-9 (Homo sapiens) (UniProt P14780); assay: Stimulation of MMP9 activity in CB1 receptor knockout HUVEC assessed as increase in enzyme activity at 10 nM relative to control; method in brief: as §1
Sequence of Matrix metalloproteinase-9 (Homo sapiens) (P14780 whole entry): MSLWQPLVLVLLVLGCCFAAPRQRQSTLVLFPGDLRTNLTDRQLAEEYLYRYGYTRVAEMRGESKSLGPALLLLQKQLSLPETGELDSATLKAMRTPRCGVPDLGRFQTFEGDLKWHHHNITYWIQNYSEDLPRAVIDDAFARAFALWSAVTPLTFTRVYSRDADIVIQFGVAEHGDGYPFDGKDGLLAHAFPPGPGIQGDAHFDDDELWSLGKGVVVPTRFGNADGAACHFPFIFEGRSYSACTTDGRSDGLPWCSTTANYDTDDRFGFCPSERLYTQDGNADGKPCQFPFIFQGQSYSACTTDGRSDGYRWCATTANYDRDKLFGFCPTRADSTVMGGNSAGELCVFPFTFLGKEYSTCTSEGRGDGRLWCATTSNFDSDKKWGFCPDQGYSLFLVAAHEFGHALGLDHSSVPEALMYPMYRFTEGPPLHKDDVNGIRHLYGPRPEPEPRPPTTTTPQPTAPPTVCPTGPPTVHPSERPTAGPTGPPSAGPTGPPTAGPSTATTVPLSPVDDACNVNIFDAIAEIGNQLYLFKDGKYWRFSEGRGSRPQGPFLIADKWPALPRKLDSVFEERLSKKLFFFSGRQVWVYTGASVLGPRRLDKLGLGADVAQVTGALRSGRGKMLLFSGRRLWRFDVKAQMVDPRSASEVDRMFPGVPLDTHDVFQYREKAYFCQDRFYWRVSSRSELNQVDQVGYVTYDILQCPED

[6] = system: HUVEC; assay: Increase in cell migration of irradiated HUVEC at 10 nM relative to control; assay type: functional, Homo sapiens; method in brief: as §2
[7] = target: 72 kDa type IV collagenase (Homo sapiens) (UniProt P08253); assay: Stimulation of MMP2 activity in CB1 receptor knockout HUVEC assessed as increase in enzyme activity in presence of 1 uM anandamide receptor antagonist O-1918 relative to control; assay type: functional, cell-based; method in brief: as §1
[8] = system: HUVEC; assay: Stimulation of angiogenesis of HUVEC assessed as increase in cord length formation after 36 hrs by Matrigel based tube formation assay; assay type: functional, cell-based; details: Homo sapiens; method in brief: as §3
[9] = target: 72 kDa type IV collagenase (Homo sapiens) (UniProt P08253); assay: Stimulation of MMP2 activity in HUVEC assessed as increase in enzyme activity at 100 nM relative to control; method in brief: as §1
[10] = system: HUVEC; assay: Stimulation of angiogenesis of CB1 receptor knockout HUVEC assessed as increase in cord length formation after 36 hrs by Matrigel based tube formation assay; assay type: functional, Homo sapiens; method in brief: as §3
[11] = target: 72 kDa type IV collagenase (Homo sapiens) (UniProt P08253); assay: Stimulation of MMP2 activity in HUVEC assessed as increase in enzyme activity at 1 uM relative to control; method in brief: as §1
[12] = target: Matrix metalloproteinase-9 (Homo sapiens) (UniProt P14780); assay: Stimulation of MMP9 activity in HUVEC assessed as increase in enzyme activity at 1 uM relative to control; assay type: cell-based; method in brief: as §1
[13] = target: Matrix metalloproteinase-9 (Homo sapiens) (UniProt P14780); assay: Stimulation of MMP9 activity in HUVEC assessed as increase in enzyme activity at 100 nM relative to control; method in brief: as §1
[14] = system: HUVEC; assay: Stimulation of angiogenesis of irradiated CB1 receptor knockout HUVEC assessed as increase in cord length formation after 36 hrs at 10 nM by Matrigel based tube formation assay; assay type: functional, Homo sapiens; method in brief: as §3
[15] = system: HUVEC; assay: Stimulation of angiogenesis of irradiated CB1 receptor knockout HUVEC assessed as increase in cord length formation after 36 hrs at 1 uM by Matrigel based tube formation assay; assay type: functional, Homo sapiens; method in brief: as §3
[16] = system: HUVEC; assay: Stimulation of angiogenesis of irradiated CB1 receptor knockout HUVEC assessed as increase in cord length formation after 36 hrs at 100 nM by Matrigel based tube formation assay; assay type: functional, Homo sapiens; method in brief: as §3
[17] = system: HUVEC; assay: Stimulation of angiogenesis of irradiated CB1 receptor knockout HUVEC assessed as increase in cord length formation after 36 hrs at 1 uM in presence of 1 uM anandamide receptor antagonist O-1918 by Matrigel based tube formation assay; assay type: functional, cell-based; details: Homo sapiens; method in brief: as §3
[18] = target: Matrix metalloproteinase-9 (Homo sapiens) (UniProt P14780); assay: Stimulation of MMP9 activity in HUVEC assessed as increase in enzyme activity at 10 nM relative to control; assay type: cell-based; method in brief: as §1
[19] = system: HUVEC; assay: Increase in cell migration of irradiated HUVEC at 1 uM relative to control; assay type: functional, Homo sapiens; method in brief: as §2
[20] = target: 72 kDa type IV collagenase (Homo sapiens) (UniProt P08253); assay: Stimulation of MMP2 activity in CB1 receptor knockout HUVEC assessed as increase in enzyme activity at 10 nM relative to control; assay type: cell-based; method in brief: as §1
[21] = target: 72 kDa type IV collagenase (Homo sapiens) (UniProt P08253); assay: Stimulation of MMP2 activity in CB1 receptor knockout HUVEC assessed as increase in enzyme activity at 100 nM relative to control; assay type: cell-based; method in brief: as §1
[22] = target: Matrix metalloproteinase-9 (Homo sapiens) (UniProt P14780); assay: Stimulation of MMP9 activity in CB1 receptor knockout HUVEC assessed as increase in enzyme activity at 100 nM relative to control; method in brief: as §1
[23] = system: HUVEC; assay: Stimulation of angiogenesis of CB1 receptor knockout irradiated HUVEC assessed as increase in cord length formation after 36 hrs by Matrigel based tube formation assay; assay type: functional, cell-based; details: Homo sapiens; method in brief: as §3
[24] = target: Matrix metalloproteinase-9 (Homo sapiens) (UniProt P14780); assay: Stimulation of MMP9 activity in CB1 receptor knockout HUVEC assessed as increase in enzyme activity in presence of 1 uM anandamide receptor antagonist O-1918 relative to control; assay type: functional, cell-based; method in brief: as §1
[25] = target: Matrix metalloproteinase-9 (Homo sapiens) (UniProt P14780); assay: Stimulation of MMP9 activity in CB1 receptor knockout HUVEC assessed as increase in enzyme activity at 1 uM relative to control; assay type: cell-based; method in brief: as §1
[26] = target: Cannabinoid receptor 1 (Homo sapiens, UniProt P21554); assay: Displacement of [3H]CP-55-940 from human recombinant CB1 receptor expressed in COS cells; assay type: cell-based
Sequence of Cannabinoid receptor 1 (P21554 whole entry): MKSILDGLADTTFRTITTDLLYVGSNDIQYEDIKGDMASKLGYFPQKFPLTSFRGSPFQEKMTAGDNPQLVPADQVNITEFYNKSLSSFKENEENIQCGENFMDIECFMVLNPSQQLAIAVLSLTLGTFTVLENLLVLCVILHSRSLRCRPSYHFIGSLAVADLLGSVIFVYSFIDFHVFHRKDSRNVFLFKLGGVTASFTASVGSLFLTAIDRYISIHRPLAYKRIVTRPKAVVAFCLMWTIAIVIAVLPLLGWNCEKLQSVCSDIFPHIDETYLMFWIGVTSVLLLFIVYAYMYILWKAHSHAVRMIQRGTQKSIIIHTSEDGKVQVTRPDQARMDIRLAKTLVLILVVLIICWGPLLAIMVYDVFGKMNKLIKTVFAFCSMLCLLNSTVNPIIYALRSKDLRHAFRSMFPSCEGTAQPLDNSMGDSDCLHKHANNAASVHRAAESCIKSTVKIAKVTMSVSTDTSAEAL

[27] = target: Cannabinoid receptor 2 (Homo sapiens, UniProt P34972); assay: Displacement of [3H]CP-55-940 from human recombinant CB2 receptor expressed in COS cells; assay type: cell-based
Sequence of Cannabinoid receptor 2 (P34972 whole entry): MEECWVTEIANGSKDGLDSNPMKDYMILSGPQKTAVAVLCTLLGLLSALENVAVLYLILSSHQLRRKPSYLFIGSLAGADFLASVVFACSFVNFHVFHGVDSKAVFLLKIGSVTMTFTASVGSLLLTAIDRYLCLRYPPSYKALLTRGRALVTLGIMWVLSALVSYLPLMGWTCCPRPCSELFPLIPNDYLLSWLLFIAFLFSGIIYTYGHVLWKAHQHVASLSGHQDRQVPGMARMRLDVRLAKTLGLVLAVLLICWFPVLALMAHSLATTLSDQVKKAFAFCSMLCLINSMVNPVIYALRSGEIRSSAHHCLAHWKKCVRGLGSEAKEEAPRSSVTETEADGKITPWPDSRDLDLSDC

Sequence of 72 kDa type IV collagenase (Homo sapiens) (P08253 110-660 limits assumed): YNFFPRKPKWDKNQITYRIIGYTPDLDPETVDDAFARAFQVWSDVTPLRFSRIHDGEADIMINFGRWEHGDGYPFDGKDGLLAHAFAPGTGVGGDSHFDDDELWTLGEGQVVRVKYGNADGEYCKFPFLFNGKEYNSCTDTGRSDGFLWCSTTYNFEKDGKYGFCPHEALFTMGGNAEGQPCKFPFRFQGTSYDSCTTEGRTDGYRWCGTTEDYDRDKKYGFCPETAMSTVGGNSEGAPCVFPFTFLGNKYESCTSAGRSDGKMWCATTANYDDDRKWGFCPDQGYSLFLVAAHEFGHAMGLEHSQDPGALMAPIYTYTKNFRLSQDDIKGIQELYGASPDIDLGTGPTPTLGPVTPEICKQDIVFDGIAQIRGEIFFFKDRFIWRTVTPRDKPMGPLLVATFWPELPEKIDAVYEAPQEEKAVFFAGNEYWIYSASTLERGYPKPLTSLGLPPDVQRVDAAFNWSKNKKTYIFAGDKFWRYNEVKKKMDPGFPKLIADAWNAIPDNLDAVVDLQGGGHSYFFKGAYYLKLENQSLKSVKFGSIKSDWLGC

C[C@H](CO)NC(=O)CCC/C=C\C/C=C\C/C=C\C/C=C\CCOC(=O)c1cc(I)ccc1N=[N+]=[N-]
Activity [1]: inactive
Activity [2]: inactive
Activity [3]: 35%
Activity [4]: Active
Activity [5]: inactive
Activity [6]: 18%
Activity [7]: inactive
Activity [8]: Dose-dependent effect
Activity [9]: inactive
Activity [10]: 8%
Activity [11]: inactive
Activity [12]: inactive
Activity [13]: inactive
Activity [14]: 21%
Activity [15]: 47%
Activity [16]: 30%
Activity [17]: inactive
Activity [18]: inactive
Activity [19]: 54%
Activity [20]: inactive
Activity [21]: inactive
Activity [22]: inactive
Activity [23]: Dose-dependent effect
Activity [24]: inactive
Activity [25]: inactive

C[C@H](CO)NC(=O)CCC/C=C\C/C=C\C/C=C\C/C=C\CCOC(=O)c1cccc2c1OC(C)(C(C)(C)C)O2 (stereo partly drawn)
Activity [1]: inactive
Activity [2]: inactive
Activity [3]: 40%
Activity [5]: inactive
Activity [6]: 27%
Activity [7]: inactive
Activity [9]: inactive
Activity ([10]; Homo sapiens): Active
Activity [11]: inactive
Activity [12]: inactive
Activity [13]: inactive
Activity [18]: inactive
Activity [19]: 55%
Activity [20]: inactive
Activity [21]: inactive
Activity [22]: inactive
Ki [26]: 2800 nM
Activity [23]: Active
Activity [24]: inactive
Activity [25]: inactive
Ki [27]: 1020 nM

CCCCC/C=C\C/C=C\C/C=C\C/C=C\CCCC(=O)N[C@H](C)CO
Activity [1]: 5%
Activity [2]: 25%
Activity [5]: 25%
Activity [9]: 28%
Activity [11]: 20%
Activity [12]: 28%
Activity [13]: 5%
Activity [18]: 20%
Activity [20]: 10%
Activity [21]: 33%
Activity [22]: 10%
Activity [25]: 33%

From ChEMBL document CHEMBL1140909 (J Med Chem, 2009)
